The nature of data set [1]: Drug hydrolysis in Wistar rat duodenal S9 fraction. The format is ADME, Duodenum. Summed up: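 Duodenal or jejunal mucosa from fasted rats homogenized in 50 mM HEPES (pH 7.4) with 1.15% KCl; S9 is the 9000 g supernatant. S9 pre-incubated 5 min at 37°C, then drug added at 10–500 µM final (1% DMSO). Run for 20 min, stopped with acetonitrile, temocaprilat formed measured by HPLC. Km and Vmax from Michaelis–Menten nonlinear fit. Inhibitor (1 mM BNPP) pre-incubated 5 min. Results as % of control.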

Data set [2] can be described thus: Drug hydrolysis in intact Wistar rat jejunal S9 fraction at 500 uM assessed per mg protein in presence of 100 uM CES inhibitor BNPP. The data set is classed as ADME, Jejunum. The note with it: s9, 500 µM. The method, boiled down:
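Jejunal mucosal homogenate or S9 (HEPES pH 7.4/KCl) taken from intact jejunum, or after 40 min perfusion with or without 400 µM BNPP. Protein at 400 µg/ml incubated at 37°C with 500 µM drug. Added BNPP (100 or 1000 µM) pre-incubated 5 min. Temocaprilat formed measured by HPLC and given as nmol/min/mg protein and % of control. Mean ± S.D., n = 4.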

In data set [3] the test system is Jejunum. Briefly: Intracellular drug level in Wistar rat jejunum treated with Temocaprilat at 100 uM at pH 7.4 by in-situ single-pass perfusion method. The data set is classed as ADME, tissue-based. The conditions noted are these: in vivo, pH 7.4, 100 µM.
For data set [4], the system named is Jejunum. Briefly: Apparent absorption clearance in Wistar rat jejunum pre-perfused with 400 uM CES inhibitor BNPP at 100 uM at pH 5.4 by in-situ single-pass perfusion method. The format is ADME, tissue-based. The conditions noted are these: in vivo, pH 5.4, 100 µM. The method, boiled down: (§1)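 Same in situ jejunal single-pass perfusion, with carboxylesterase blocked by pre-perfusing the lumen with 400 µM BNPP for 40 min. Then 100 µM drug in luminal phosphate buffer (pH 5.4 or 6.4) at 0.2 ml/min. Vascular Krebs–Henseleit (pH 7.4) at 2.5 ml/min. Luminal, vascular and tissue levels measured by HPLC. Rates are luminal disappearance and appearance in lumen or mesenteric vein. Mean ± S.D., n = 3.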

Data set [5] relates to Jejunum. Briefly: Intracellular drug level in Wistar rat jejunum assessed as temocaprilat level pre-perfused with 400 uM CES inhibitor BNPP at 100 uM at pH 6.4 by in-situ single-pass perfusion method. The data set is classed as ADME, tissue-based. The conditions noted are these: in vivo, pH 6.4, 100 µM. The method, boiled down:
as §1

Each structure is given as a SMILES string.

For the compound `CCOC(=O)[C@H](CCc1ccccc1)N[C@H]1CS[C@H](c2cccs2)CN(CC(=O)O)C1=O` [TEMOCAPRIL], in data set [1], the Michaelis-Menten constant (Km) was 47.4 µM. For the same compound, the Drug degradation in data set [2] came to 1.13 nmol/min. The Drug uptake in the data set with Jejunum [3] was 17.6 nmol/g; in the data set on Jejunum [5], 14.6 nmol/g. Further, in the data set with Jejunum [4], the “CL(app)” value was 10.6 µL/min.

For the origin of these results see ChEMBL document CHEMBL3526140, “Prediction of human intestinal absorption of the prodrug temocapril by in situ single-pass perfusion using rat intestine with modified hydrolase activity” (Drug Metab Dispos, 2011).
